Reference: ChEMBL document CHEMBL1212823, “m-Azipropofol (AziPm) a photoactive analogue of the intravenous general anesthetic propofol” (J Med Chem, 2010)
Converted amounts (≈) assume the structure as drawn. The source made the active and inactive calls. No cut-off for these calls is given here.

Experiments:
[1] = Chemical stability of the compound assessed as half life in presence of UV irradiation; type: physicochemical
Procedure, shortened: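 A 160 μM solution in distilled water in a 1 cm quartz cuvette was irradiated at 350 nm for 30 min. UV spectra were taken every 3 min to follow loss of the diazirine peak (368 nm); t1/2 reported with 95% CI.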

[2] = system: Xenopus laevis; assay: Anesthetic effect on Xenopus laevis tadpole assessed as loss of startle reflex after 30 mins; type: functional, organism-based; conditions: 0.5 h
Procedure, shortened: (§1)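 Xenopus tadpoles in groups of 10, in 30 mL pond water containing a range of compound concentrations, incubated 30 min to equilibrate. Water was then replaced with fresh pond water and recovery followed over 24 h.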

[3] = species: Equus caballus; assay: Binding affinity to horse spleen apoferritin using 1-AMA by fluorescence competition assay
Procedure, shortened: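 HSAF 7 μM with 7 μM 1-aminoanthracene in pH 7.4 PBS, titrated with compound 0–110 μM. Excitation 380 nm, emission 400–800 nm, baseline-corrected. Variable-slope Hill fit gave IC50 and Hill slope; KD obtained by Cheng–Prusoff correction for the 1-AMA competitor.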

[4] = biological target: T1, GABA-A receptor; alpha-1/beta-2/gamma-2 (Rattus norvegicus) (UniProt P18508+P62813+P63138); assay: Activation of rat alpha-1-beta-2-gamma-2L expressed in HEK293 cells at 30 uM by electrophysiological assay; type: cell-based
[5] = Binding affinity to horse spleen apoferritin using 1-AMA by fluorescence competition method
[6] = species: Equus caballus; assay: Binding affinity to horse spleen apoferritin by isothermal titration calorimetry
Procedure, shortened: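 Sequential titrations were linked and corrected with ligand-into-buffer, buffer-into-protein and buffer-into-buffer controls. Heats were fitted to a single binding-site class, Hill slope fixed at 1; mean with 95% CI.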

[7] = biological target: T1, GABA-A receptor; alpha-1/beta-2/gamma-2 (Rattus norvegicus); assay: Activation of rat alpha-1-beta-2-gamma-2L expressed in HEK293 cells assessed as potentiation of GABA-induced current at 0.3 to 3 uM by electrophysiological assay relative to control; type: cell-based
[8] = Solubility of the compound in water; type: physicochemical
Procedure, shortened: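 Extinction coefficient of the 368 nm diazirine band determined in methanol at known concentration; maximal concentration in distilled water then calculated from UV absorbance using that coefficient.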

[9] = system: Xenopus laevis; assay: Anesthetic effect on Xenopus laevis tadpole assessed as loss of spontaneous motion measured for 30 seconds after 30 mins; type: functional, organism-based; conditions: 0.5 h; procedure, shortened: as §1

Row | Compound | half-life [1] | EC50 [2] | Activity [3] | Activity [4] | Kd [5] | Activity [6] | fold change (FC) [7] | solubility [8] | EC50 [9]
1 | CC(C)c1ccc(C2(C(F)(F)F)N=N2)cc1O | 34 min | 3.1 µM | 23 µM | inactive | 19 µM | 21 µM | 1.7 | 185 µM (≈ 45.2 µg/mL) | 1.1 µM
2 | CC(C)c1cccc(C(C)C)c1O [PROPOFOL] | – | 2.8 µM | 12 µM | Active | 10 µM | 4.8 µM | 9.3 | – | 1.1 µM
